Pf Dd2 growth = P. falciparum Dd2 growth inhibition; activity change, % at 10 µM; 94,000 tested, 2.3% active; SYBR Green, 72 h; hits give low values; in the data active = activity change below about -80%; inconclusive = no clear call, values can overlap the other calls
IDH1 R132H inh = IDH1 R132H (human) inhibition | AID 624101 | O75874 | IDH1 R132H reductase, diaphorase/resazurin fluorescence, 60 min | 70,000 tested, 0.18% active | inhibition, % at 10 µM; in the data active = inhibition above about 34%; inconclusive = no clear call, values can overlap the other calls; inactive = below about 11%;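 note: 0% = DMSO and 100% = no enzyme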
Target sequence (O75874 whole entry R132H): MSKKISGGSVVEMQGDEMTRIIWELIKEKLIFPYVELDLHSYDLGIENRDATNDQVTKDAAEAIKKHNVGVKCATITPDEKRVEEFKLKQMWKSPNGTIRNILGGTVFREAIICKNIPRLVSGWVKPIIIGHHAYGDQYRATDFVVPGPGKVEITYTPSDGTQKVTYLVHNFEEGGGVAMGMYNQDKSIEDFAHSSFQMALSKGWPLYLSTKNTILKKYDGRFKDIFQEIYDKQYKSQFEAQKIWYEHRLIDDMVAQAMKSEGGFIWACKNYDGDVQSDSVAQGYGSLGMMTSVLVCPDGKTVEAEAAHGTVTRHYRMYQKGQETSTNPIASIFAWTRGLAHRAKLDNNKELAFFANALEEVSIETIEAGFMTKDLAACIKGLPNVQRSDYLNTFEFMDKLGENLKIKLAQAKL
T cruzi growth-1 = T. cruzi proliferation inhibition; AID 624255; inhibition, % at 8.34 µM; T. cruzi beta-gal in NIH3T3, GalScreen luminescence, 90 h; 77,000 tested, 5.9% active;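 active = mean inhibition above about 93%, with at least 55% of replicates each passing it, limit read from the data, passing the limit was not always enough; inconclusive = only one of those two conditions holds; inactive = neither condition holds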
GASC1 inh = inhibitors of human demethylase GASC-1 KDM4C. AID 720574. 96,000 tested, 0.15% active. Q9H3R0. inhibition, % at 12.5 µM. GST-KDM4C 2-372, H3K9me3 peptide, LANCE TR-FRET;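 active = mean replicate inhibition above about 25%, with at least 55% of replicates also reaching it, limit read from the data, passing the limit was not always enough; inconclusive = only one of those two conditions met; inactive = neither condition met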
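System: N-terminal GST-fused human GASC-1 (KDM4C) fragment, residues 2-372 / Amount: 10 nM GST-KDM4C in enzyme reaction / Also added: H3K9me3 peptide with Fe(II)/2OG / Times: 30 min demethylation and 1 h detection at room temperature / Signal: LANCE TR-FRET / Read-out basis: Fall in 671/618 emission ratio as inhibition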
T cruzi growth-2 = inhibitors of T. cruzi proliferation. T. cruzi beta-gal in NIH3T3, GalScreen luminescence, 90 h. AID 651739. 5,600 tested, 72% active. shares compounds with T cruzi growth-1. inhibition, % at 8.35 µM;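 active = mean replicate inhibition above about 95% and at least 55% of replicates individually reaching it, limit read from the data; inconclusive = only one of the two criteria is met; inactive = neither criterion is met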
T cruzi growth-3 = blocks T. cruzi growth in NIH3T3 host cells | shares compounds with T cruzi growth-1 | T. cruzi beta-gal in NIH3T3, GalScreen luminescence, 90 h | inhibition, % at 2.09 µM | 5,600 tested, 21% active | AID 651740;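 active = mean inhibition above about 95%, with at least 55% of replicates also reaching it, limit read from the data; inconclusive = meets just one of the two conditions; inactive = meets neither condition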;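 note: plate controls were neutral control median for no effect and positive control median for full effect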
3T3 cytotox = NIH/3T3 (mouse) viability loss; shares compounds with T cruzi growth-1; NIH/3T3 viability, CellTiter-Glo ATP luminescence, 90 h; cytotoxicity (signal decrease), % at 8.35 µM; 5,600 tested, 14% active;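 active = mean signal decrease across replicates above about 35% based on untreated-well scatter, with enough replicates individually passing, limit read from the data; inconclusive = no rule stated though some were filed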;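 note: 0% = median of neutral control wells and 100% = median of positive control wells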
3T3 cytotox 2 = NIH/3T3 (mouse) viability loss | 5,600 tested, 56% active | inhibition, % at 24.9 µM | NIH/3T3 viability, CellTiter-Glo ATP luminescence, 90 h | AID 651744 | shares compounds with T cruzi growth-1;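 active = mean loss of cell viability signal at or above a set limit, and enough replicates individually reaching it; inconclusive = meets only the mean limit or only the replicate share; inactive = meets neither condition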;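 note: 0% = median of neutral control wells and 100% = median of positive control wells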
Numbers without * were called inactive. An excerpt weighted towards active compounds, which were near 5.8% of everything screened.

Results for C[C@H](CO)N1C[C@H](C)[C@H](CN(C)Cc2ccc(Oc3ccccc3)cc2)Oc2ccc(NC(=O)Nc3ccc(F)cc3)cc2C1=O ?
Pf Dd2 growth: -13; T cruzi growth-1: 109*; GASC1 inh: -3; T cruzi growth-2: 98*; T cruzi growth-3: 62; 3T3 cytotox: 24; 3T3 cytotox 2: 104*

Results for COc1cccc(C#Cc2ccc3c(c2)O[C@@H](CN(C)S(=O)(=O)c2ccccc2F)[C@H](C)CN([C@H](C)CO)S3(=O)=O)c1 ?
Pf Dd2 growth: -72; IDH1 R132H inh: -1; T cruzi growth-1: 121*; GASC1 inh: 6; T cruzi growth-2: 107*; T cruzi growth-3: 95; 3T3 cytotox: -1; 3T3 cytotox 2: 45*

How did C[C@@H]1CCCCO[C@@H](CN(C)S(=O)(=O)c2ccc(F)cc2)[C@H](C)CN([C@@H](C)CO)C(=O)c2cc(NS(=O)(=O)c3ccc(F)cc3)ccc2O1 do in these assays?
Pf Dd2 growth: -20; T cruzi growth-1: 109*; GASC1 inh: -2; T cruzi growth-2: 106*; T cruzi growth-3: 86; 3T3 cytotox: 0; 3T3 cytotox 2: 11

Results for O=C(Nc1cc(Cl)cc(Cl)c1)N[C@H]1CC[C@@H](CCNS(=O)(=O)c2cccc(F)c2)O[C@@H]1CO ?
Pf Dd2 growth: 6; IDH1 R132H inh: 0; T cruzi growth-1: inconclusive; GASC1 inh: -2; T cruzi growth-2: 100*; T cruzi growth-3: 39; 3T3 cytotox: 40*; 3T3 cytotox 2: 81*

How did COCC(=O)N(C)C[C@@H]1Oc2cc(C#Cc3cccnc3)ccc2S(=O)(=O)N([C@@H](C)CO)C[C@@H]1C do in these assays?
Pf Dd2 growth: 14; IDH1 R132H inh: 0; GASC1 inh: -2

Results for COc1ccccc1S(=O)(=O)N(C)C[C@H]1OCc2ccccc2-c2c(n(C)c3ccccc23)C(=O)N([C@@H](C)CO)C[C@H]1C ?
Pf Dd2 growth: -68; IDH1 R132H inh: -2; T cruzi growth-1: 51; GASC1 inh: 0

What do the screens show for `COc1cccc(-c2cn(CC[C@@H]3CC[C@H](NS(=O)(=O)c4ccccc4Cl)[C@H](CO)O3)nn2)c1`?
Pf Dd2 growth: -79; IDH1 R132H inh: -1; GASC1 inh: -1

What do the screens show for `COc1ccc(-c2ccc([C@H]3[C@@H](CO)N(C(=O)CN(C)C)[C@H]3C#N)cc2)cc1`?
Pf Dd2 growth: 0; IDH1 R132H inh: 0; T cruzi growth-1: 105*; GASC1 inh: 0; T cruzi growth-2: 109*; T cruzi growth-3: 22; 3T3 cytotox: 20; 3T3 cytotox 2: inconclusive

What do the screens show for `C[C@H](CO)N1C[C@H](C)[C@@H](CN(C)Cc2ccncc2)Oc2ncc(/C=C/c3ccccc3)cc2C1=O`?
Pf Dd2 growth: -48; IDH1 R132H inh: 2; T cruzi growth-1: 87; GASC1 inh: 5

Results for CCCNC(=O)N1[C@H](CO)[C@@H](c2ccccc2)[C@H]1CNC(=O)c1cccc(F)c1 ?
Pf Dd2 growth: -54; T cruzi growth-1: -15; GASC1 inh: -4

What do the screens show for `C[C@H]1CN([C@@H](C)CO)C(=O)c2c(c3ccccc3n2C)-c2ccccc2CO[C@@H]1CN(C)C(=O)c1ccccc1`?
Pf Dd2 growth: -56; T cruzi growth-1: -22; GASC1 inh: -2

What do the screens show for `CC(C)NC(=O)N(C)C[C@@H]1Oc2c(NC(=O)CCCCCC(=O)Nc3ccccc3N)cccc2C(=O)N([C@@H](C)CO)C[C@@H]1C`?
Pf Dd2 growth: 60; IDH1 R132H inh: 0; GASC1 inh: 0

What do the screens show for `Cc1ccc(-c2ccc([C@H]3[C@H]4CN(C(=O)Nc5ccccc5)CCCCN4[C@H]3CO)cc2)cc1`?
Pf Dd2 growth: 17; T cruzi growth-1: 109*; GASC1 inh: -2; T cruzi growth-2: 107*; T cruzi growth-3: 43; 3T3 cytotox: 21; 3T3 cytotox 2: 91*

What do the screens show for `O=C([C@H]1[C@H](CO)[C@H]2Cn3c(ccc(-c4cccnc4)c3=O)[C@@H]1N2CC1CC1)N1CCCCC1`?
T cruzi growth-1: 30; GASC1 inh: -4

Screening results deposited in PubChem BioAssay by Broad Institute.
